Screening results deposited in PubChem BioAssay by several laboratories.
DTT redox prof – compounds producing H2O2 with reducing agent – biochemical, NIH compound library profiling, artefact control for MLSCN library redox annotation, primary screen; activation, % at 10 µM; 200,000 compounds, 0.03% hits; DTT-dependent redox cycling H2O2, phenol red/HRP absorbance; 100% = 100 µM peroxide control, 0% = buffer; AID 878;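 active = activation of at least 50% relative to the plate's high and low controls in the primary single-dose screen; inactive = activation below 50%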;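 also: compound incubated with DTT at 0.8 mM final as the reducing agent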
KCC2 mod – KCC2 (human) Cl- transport modulation | Q9H2X9 | KCC2 cells, thallium flux FluoZin-2 fluorescence | B-score of Tl+ flux slope (higher = more flux/activation; lower = inhibition) at 10 µM | 190,000 compounds, 2.2% hits | AID 1456;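 active = thallium flux slope and its plate-corrected score both differing from the plate sample mean at a set confidence after two filtering rounds, in either direction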;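 also: slope of fluorescence scaled to starting intensity during 10 to 20 s after thallium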
bCat nuc transl – modulators of beta-catenin nuclear translocation | nuclear translocation activity, % at 5 µM | AID 1665 | 190,000 compounds, 0.3% hits | HeLa beta-catenin nuclear translocation, immunofluorescence imaging;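 active = nuclear translocation activity above 50% at 5 µM, with a well cell count of 50 or more; inconclusive = wells under 50 cells across six images, flagged as toxic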;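 also: per-cell ratio of nuclear to cytoplasmic median beta-catenin stain intensity; plate controls were DMSO negative control for no effect and GSK-3 inhibitor IX positive control for full effect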
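System: Human HeLa cells, endogenous beta-catenin | Compound dosing: 5 µM primary, 0.02–20 µM confirmation | Timing: 24 h compound exposure at 37°C, 5% CO2 | Measured by: Fluorescence imaging of beta-catenin antibody stain plus DAPI | Read-out basis: % activation of per-cell nuclear versus cytoplasmic median beta-catenin signal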
MT stabilizer – microtubule stabilizers in HeLa cells; HeLa tubulin immunostaining HCS, 24 h; share of cells brighter than vehicle mean+2SD; % tubulin-high responders, % at 10 µM; 200,000 compounds, 0.83% hits; AID 2205;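 active = plate Z-score above 3 for both tubulin-high and condensed-nucleus cell shares, with cell loss under 80%, at 10 µM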;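 also: anti alpha tubulin signal scored within the nucleus-defined area of each cell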
ROMK mod – modulates human ROMK potassium channel activity. B-score at 10 µM. AID 1918. Tet-inducible ROMK, thallium flux fluorescence; actives lie on both sides. P48048. 130,000 compounds, 2% hits;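 active = signal ratio slope over the read window, or its plate-corrected B-score, at least 3 SD from the plate mean, either direction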;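 also: B-score of the F/F0 ratio slope over 7 to 12 s after thallium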
Target sequence (P48048 whole entry, looked up): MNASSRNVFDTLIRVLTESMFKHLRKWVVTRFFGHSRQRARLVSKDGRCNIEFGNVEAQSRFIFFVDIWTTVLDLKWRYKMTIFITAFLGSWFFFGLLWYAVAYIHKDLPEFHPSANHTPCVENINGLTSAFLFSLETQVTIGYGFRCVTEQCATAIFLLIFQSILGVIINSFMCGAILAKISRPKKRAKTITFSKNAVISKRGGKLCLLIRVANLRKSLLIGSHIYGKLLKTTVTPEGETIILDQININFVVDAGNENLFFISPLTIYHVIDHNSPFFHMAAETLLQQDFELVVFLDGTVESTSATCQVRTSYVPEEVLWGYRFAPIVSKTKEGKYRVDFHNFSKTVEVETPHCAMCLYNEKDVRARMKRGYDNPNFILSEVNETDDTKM
KCC2 secondary – KCC2 (human) modulation, secondary assay; 3,700 compounds, 15% hits; HEK293-KCC2, thallium flux, FluoZin2 fluorescence; active compounds read high; shares compounds with KCC2 mod; normalised thallium flux (F/F0 slope) at 10 µM; AID 1713;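 active = thallium flux slope above the same plate's solvent-only control mean plus 3 SD; inconclusive = the two replicate wells disagree; inactive = no significant difference from solvent-only control wells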
KCC2 bumet counter – thallium flux persisting under bumetanide in KCC2 cells, counter-screen secondary assay; shares compounds with KCC2 mod; HEK293-KCC2 + bumetanide/ouabain, thallium flux FluoZin2; active compounds read high; normalized thallium flux at 10 µM; 3,700 compounds, 49% hits; AID 1714;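 active = thallium entry rate above the same plate's blocked-transporter control wells by more than 3 SD; inconclusive = the two repeat wells disagree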;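 also: raw slope of fluorescence over initial fluorescence between 10 and 20 s after thallium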
KCC2 sec2 – confirmation of human KCC2 transport modulators | shares compounds with KCC2 mod | HEK293-KCC2, thallium flux FluoZin2 fluorescence; actives lie on both sides; F/F0 rise rate, 10–20 s post-thallium | normalized thallium flux at 10 µM | 3,700 compounds, 23% hits | AID 1715;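 active = thallium flux slope more than 3 SD above or below the plate's solvent-only control mean, mostly below; inconclusive = the two repeat wells disagreed; inactive = no significant shift from solvent-only controls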;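 also: raw slope with 0.1% DMSO as baseline and bumetanide as block control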
HEK counter1 – acts in parental HEK cells, KCC2 counter-screen; shares compounds with KCC2 mod; HEK293 parental cells, thallium flux FluoZin2, ouabain; baseline-ratio fluorescence slope, 10–20 s after thallium; thallium flux rate (normalised fluorescence) at 10 µM; 3,700 compounds, 46% hits; AID 1716;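 active = thallium flux rate significantly above the same plate's solvent-only control wells, beyond their mean plus 3 SD; inconclusive = the two replicate wells gave conflicting results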
KCC2 ouabain – confirmation of human KCC2 modulators with ouabain | shares compounds with KCC2 mod | HEK293-KCC2, thallium flux FluoZin2 fluorescence; bidirectional: low = inhibitor, high = activator | raw Tl+ flux slope (below DMSO = inhibition, above = activation) at 10 µM | 3,700 compounds, 48% hits | AID 1717;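 active = thallium flux slope beyond 3 SD from same-plate DMSO control mean in most replicates, usually higher, sometimes lower; inconclusive = repeat tests gave conflicting results; inactive = no significant difference from controls in most replicates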;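 also: slope of initial-normalized fluorescence between seconds 10 and 20 after thallium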
HEK counter2 – parental HEK flux effect, counter-screen 2; AID 1718; HEK293 parental, thallium flux FluoZin-2 fluorescence slope; thallium flux slope at 10 µM; 3,700 compounds, 33% hits; shares compounds with KCC2 mod;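 active = thallium flux slope above the same plate's solvent-control mean plus 3 SD in both duplicate wells; inconclusive = duplicate wells that disagreed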;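 also: run without ouabain in cells lacking the KCC2 cotransporter; slope of fluorescence scaled to its starting value between 10 and 20 s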
Starred values were filed as active, the others as inactive; ? = inconclusive; . = no result given. A selection: hits, their analogues and other compounds. The true share with any hit is near 3.7%.

SMILES | DTT redox prof | KCC2 mod | bCat nuc transl | MT stabilizer | ROMK mod | KCC2 secondary | KCC2 bumet counter | KCC2 sec2 | HEK counter1 | KCC2 ouabain | HEK counter2
O=C(NCc1ccc(-n2cccc2)cc1)c1cccc(F)c1 | 0 | 1.2 | 1 | 3 | . | . | . | . | . | . | .
CCCCCCCCCC(=O)NNC(=O)c1c(O)c2ccccc2n(CC)c1=O | -1 | 5.2* | 0 | 3 | 1.7 | 0.0064 | 0.016* | 0.03 | 0.016* | 0.024* | 0.015*
CC(C)(C)CN1CCNC(=O)C1CC(=O)NCCc1ccccc1F (configuration not stated) | -1 | -0.0056 | -1 | 2 | 0.8 | . | . | . | . | . | .
O=C(Cc1ccccc1)Nc1cccc(-c2nnc(-c3ccco3)o2)c1 | 1 | -1.9 | . | 5 | -1.5 | 0.0052 | 0.0045 | 0.03 | 0.0068 | ? | 0.01
CO/N=C(\Cn1ncc(N2CCCC2)c(Cl)c1=O)c1ccc(Cl)cc1 | 0 | -1.4 | 0 | 2 | -0.86 | . | . | . | . | . | .
O=C(N/N=C\c1ccccn1)c1ccccc1O | -1 | 5.4* | 1 | 4 | . | 0.019 | 0.013* | ? | 0.015* | 0.022* | 0.017*
COc1ccc(-c2csc(NC(=S)NC(=O)c3ccco3)n2)cc1 | -1 | . | 6 | 5 | -0.095 | 0.0071 | 0.016* | 0.043* | 0.024* | 0.028* | 0.023*
O=C(CSc1nc2ccccc2c(=O)n1Cc1ccc(F)cc1)NCc1cccs1 | 0 | 27* | . | 2 | . | 0.0066 | 0.031* | 0.05* | 0.035* | 0.038* | 0.036*
O=C(Nc1nnc(-c2ccccc2)o1)C1CCCCC1 | -1 | . | 0 | 1 | . | . | . | . | . | . | .
COc1ccc(/C=N/NC(=O)c2ccccc2O)cc1Cn1cc([N+](=O)[O-])cn1 | . | 0.48 | 1 | . | -0.036 | . | . | . | . | . | .
COC(=O)c1sccc1NC(=O)CSc1ccccc1NS(=O)(=O)c1ccc(Br)cc1 | 3 | 3.5* | -6 | 1 | . | 0.0083 | 0.013* | 0.037 | 0.016* | 0.024 | 0.013*
COC(=O)Cc1[nH]c(=S)[nH]c1C(=O)OC | . | -0.16 | 1 | . | 0.061 | . | . | . | . | . | .
O=S(=O)(c1ccccc1)N1CCn2c(nc3ccccc32)C1 | -1 | . | . | 4 | . | 0.0088 | ? | 0.034 | 0.0074 | 0.018 | 0.011
O=C(Nc1ccc2oc(-c3ccccc3)nc2c1)c1ccncc1 | 1 | -4.5* | 1 | 2 | . | 0.0068 | 0.0051 | 0.022* | 0.0074 | ? | 0.011
O=Cc1ccc(N2CCCC2)c([N+](=O)[O-])c1 | 0 | -0.052 | -5 | 4 | -0.039 | . | . | . | . | . | .
O=C(COc1ccccc1)Nc1nnc(-c2ccc3c(c2)CCCC3)o1 | -1 | 8.8* | -4 | 4 | . | ? | 0.061* | 0.035 | 0.024* | 0.041* | 0.012*
Cn1c(SCC(=O)c2cc(Cl)c(Cl)s2)nnc1-c1ccco1 | . | -5.3* | 1 | . | . | 0.0071 | 0.03* | 0.032 | 0.022* | 0.025 | 0.017*
CCn1c(=S)[nH]c2cc(Cl)ccc21 | . | 10* | 3 | . | 0.39 | ? | 0.024* | ? | 0.022* | 0.031* | 0.019*
S=c1[nH]nc(COc2ccccc2)n1Cc1ccccc1 | 0 | 3.3 | 2 | 2 | 0.014 | . | . | . | . | . | .
